Source: PubChem
Shown are actives, neighbours in structure and some others; about 2.6% of the full set was active somewhere.
Myeloid diff MLP: induction of myeloid progenitor differentiation, primary screen, cell-based, flow cytometry, MLPCN library | calls only at 10 µM | ER-HoxA9 myeloid progenitors, lysozyme-GFP differentiation | 1% of 360,000 active | AID 624256, 2012;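 active = normalized GFP-positive differentiation at or above the plate's own cutoff, the solvent-only control mean plus 3 SD; inconclusive = no clear call, values can overlap the other calls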;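 note: cells exposed to compound for four days before flow analysis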
T cell modulator: modulators of CD8 T cell-vesicle binding, primary screen, mouse 2C CD8+ T cells, flow cytometry | 2C CD8+ T cell-vesicle binding; hits give low values | response (vesicle binding), % at 7 µM | 0.068% of 330,000 active;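 active = response, share of CD8 T cells binding vesicles, and their 90th percentile fluorescence all below set limits, cut at about 80% in these data, passing the limit was not always enough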;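 note: values below 100% mean blocked vesicle binding to the CD8+ T cells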
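Also added: QL9-peptide-loaded Drosophila micro-vesicles bearing Ld, ICAM-1 and B7-1; Test system: purified 2C TCR transgenic mouse naive CD8+ T cells; Measured by: cytometric PE anti-B7-1 and Alexa647 anti-CD8 signals after 1% paraformaldehyde fixation; Timing: binding step 1.5 h, 37 °C, antibody labelling 20 min, ice.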
SKN-1 inh: suppressors of acrylamide-induced Pgst-4::GFP reporter in worms, primary screen, SKN-1 inhibitor project, whole organism, uHTS, GFP/RFP fluorescence ratio, strain VP596. C. elegans VP596 Pgst-4::GFP/RFP ratio, 24 h. inhibition, % at 21.8 µM. 0.49% of 360,000 active;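 active = interference check ratio from 0.5 to 1.5 plus GFP to RFP signal ratio inhibition reaching or exceeding a fixed threshold, cut at about 30% in these data, passing the limit was not always enough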
Rin1 Abl inh: inhibitors of Rin1-Abl protein binding, primary screen, biochemical, TR-FRET | inhibition, % at 7.35 µM | 0.4% of 360,000 active; in the data active = inhibition above about 5%, passing the limit was not always enough
Rce1 inh: yeast Rce1p protease inhibitors, primary screen, biochemical, fluorescence, cell-free homogeneous; CAAX prenyl protease 2 (Saccharomyces cerevisiae (strain ATCC 204508 / S288c)), Q03530; yeast membranes, quenched prenylated peptide cleavage fluorescence; calls only; 0.27% of 290,000 active;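 active = fall in fluorescence gain of 50% or more versus controls, with final raw signal at or below 3038400; inconclusive = same 50% fall but final raw signal above 3038400; inactive = fall in fluorescence gain under 50%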;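 note: plate controls were neutral control wells for no effect and wells lacking membranes for full effect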
GRK2 aptamer HTS: compounds blocking aptamer binding on GRK2 – biochemical, human GRK2, bead flow cytometry, HTS, primary screen. AID 488847, 2010. inhibition of aptamer binding, % at 10 µM. 0.59% of 330,000 active. Beta-adrenergic receptor kinase 1 (Homo sapiens), P25098. FAM-aptamer displacement from GRK2;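 active = inhibition of aptamer binding above 40%, roughly 3 SD of noise, on plates passing a quality check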;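 note: median bead fluorescence of bound FAM aptamer so fluorescent compounds give negative values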
Target sequence (P25098 whole entry, looked up): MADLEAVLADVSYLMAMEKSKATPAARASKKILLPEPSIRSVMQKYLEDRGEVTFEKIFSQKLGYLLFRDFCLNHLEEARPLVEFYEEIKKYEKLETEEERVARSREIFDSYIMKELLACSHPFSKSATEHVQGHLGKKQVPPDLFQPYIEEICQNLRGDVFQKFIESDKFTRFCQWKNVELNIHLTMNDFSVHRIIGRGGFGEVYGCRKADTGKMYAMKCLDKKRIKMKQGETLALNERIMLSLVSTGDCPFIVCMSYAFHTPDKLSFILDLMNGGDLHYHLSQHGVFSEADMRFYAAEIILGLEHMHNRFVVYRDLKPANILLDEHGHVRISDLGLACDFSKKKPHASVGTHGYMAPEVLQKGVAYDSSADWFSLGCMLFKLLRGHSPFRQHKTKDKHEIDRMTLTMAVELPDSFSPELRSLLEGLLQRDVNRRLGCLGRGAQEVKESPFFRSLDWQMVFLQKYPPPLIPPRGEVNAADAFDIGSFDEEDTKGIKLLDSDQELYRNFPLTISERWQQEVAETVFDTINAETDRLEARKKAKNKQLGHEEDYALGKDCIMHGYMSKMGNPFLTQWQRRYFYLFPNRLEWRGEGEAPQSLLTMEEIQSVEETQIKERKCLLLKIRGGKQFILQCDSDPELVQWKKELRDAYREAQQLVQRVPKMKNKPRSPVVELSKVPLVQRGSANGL
Rin1-Abl confirm: Rin1-Abl binding inhibitor retest, confirmation, biochemical, TR-FRET. inhibition, % at 7.35 µM. purified proteins. AID 602124, 2011. shares compounds with Rin1 Abl inh. 49% of 1,300 active
GFP quench: GFP fluorescence inhibitors and quenchers, artefact control for Rin1-Abl interaction inhibitor project, biochemical. inhibitors/quenchers counterscreen. AID 602125, 2011. shares compounds with Rin1 Abl inh. 8.5% of 1,300 active. inhibition, % at 6.75 µM;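 note: ABL1-eGFP fusion protein alone without its partner RIN1-SBP; 0% = protein with vehicle and 100% = wells lacking protein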
GFP quench DR: GFP fluorescence inhibitors and quenchers, dose response, artefact control for Rin1-Abl interaction inhibitor project, biochemical | shares compounds with Rin1 Abl inh | GFP fluorescence interference/quenching counterscreen | IC50, µM | 230 tested, under 10 active; call rule not given here;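 note: ABL1-eGFP fusion protein alone without its RIN1 binding partner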
Starred values were filed as active, the others as inactive; i = inactive; ? = inconclusive; . = no result given. Cut-off read from the data, not from the text of the source, unless noted: active = inhibition above about 6.5%; inactive = the rest.

SMILES | Myeloid diff MLP | T cell modulator | SKN-1 inh | Rin1 Abl inh | Rce1 inh | GRK2 aptamer HTS | Rin1-Abl confirm | GFP quench | others
CC(C)(C)OC(=O)N[C@@H](Cc1ccccc1)C(=O)N[C@@H](CO)[C@H](O)[C@@H]1C[C@@H]1C(=O)NC1CCCCC1 | i | 242 | 13 | 3 | . | 0 | . | .
CCOCC(=O)N1CCc2ccccc21 | i | 226 | -13 | 6.3* | i | 0 | -1 | 2
N#CCCN(C(=O)CSc1ncccn1)c1ccc2c(c1)OCCO2 | i | 386 | 7 | 8.2* | . | 0 | 8.8* | -1
CCC(=O)Nc1cccc(NC(=S)NC(=O)c2ccccc2Cl)c1 | i | 361 | 11 | 1 | i | 4 | . | .
CSCC[C@H](NC(=O)C1CCN(S(=O)(=O)c2ccc(C)cc2C)CC1)c1nc2ccccc2[nH]1 | i | 198 | -3 | -3 | . | 1 | . | .
O=C(Nc1cccc(-c2nnc(-c3ccco3)o2)c1)c1ccccc1 | i | 131 | -4 | 10* | i | 2 | -2 | -2
Cc1[nH][nH]c(=O)c1C(c1c(C)[nH][nH]c1=O)c1cn(Cc2cccc3ccccc23)c2ccccc12 | ? | 150 | 10 | 19* | . | 4 | 6.5* | 3
CC1=NN(c2ccc(C(=O)O)c(N)c2)C(=O)C1 | i | 369 | 6 | 12* | i | 0 | 7.1* | 0
Cc1cccc(N=Nc2ccc(O)c3ncccc23)c1 | i | 330 | 2 | 6.9* | i | 0 | 6.5* | 4
Cc1ccc(NC(=O)CSc2nnc3ccccn23)cc1 | i | 238 | -6 | -2 | i | 3 | . | .
NC(=O)C1CCN(C(=O)CN(C2CCCCC2)S(=O)(=O)c2ccc(F)cc2)CC1 | i | 511 | -12 | 0 | i | 0 | . | .
Cc1ccc(S(=O)(=O)Nc2cccc3c2O[C@H](CN(C)Cc2ccc(-c4ccccc4)cc2)[C@@H](C)CN([C@H](C)CO)C3=O)cc1 | i | 272 | -27 | 10* | . | 3 | 9.7* | 0
CCOc1ccc(/C=N/Nc2cc(N3CCOCC3)ncn2)c(O)c1 | . | . | 7 | 8.3* | . | . | 2 | 2
Cn1c(=O)c2[nH]c(CCc3ccncc3)nc2n(C)c1=O | i | . | 13 | -1 | . | . | . | .
CCOc1ccc2c(ccc(/C=C/c3cc(C)c4cccnc4c3O)[n+]2C)c1 | i | . | 18 | 40* | . | . | 56* | 59*
COc1ccc(-c2c(NC(=O)c3ccco3)oc3c(C)cccc3c2=O)cc1OC | i | 302 | 6 | 1 | i | 3 | . | .
Cc1ccc(S(=O)(=O)N(C)CC(=O)NCCCn2nc(C)cc2C)cc1 | i | 189 | -6 | 2 | . | 0 | . | .
O=C(NC(NC(=S)Nc1ccccc1C(=O)O)C(Cl)(Cl)Cl)c1ccco1 (centres undefined) | i | 177 | -9 | 7.0* | i | 0 | 0 | 1
CCC1(CC)C(=O)C2=C3C1[C@H](C(=O)OC)C=C(C(=O)OC)C[C@H]3n1c(=O)n(-c3ccccc3)c(=O)n1[C@H]2C (some centres undefined) | i | i | -15 | 24* | i | 1 | 23* | 2 | GFP quench DR=>68
CC(C)(C)C(c1nc2ccccc2[nH]1)n1c(-c2cccc(S(C)(=O)=O)c2)nc2ccccc21 (centres undefined) | i | . | 19 | . | . | . | . | .
CC(C)(C)c1ccc(OCc2ccc(C(=O)N/N=C/c3ccc(O)c(O)c3)cc2)cc1 | i | 335 | -9 | 8.2* | i | 0 | 8.8* | 2
O=C(NCCN1CCC(n2c(=O)[nH]c3ccccc32)CC1)c1cccc(Cl)c1 | i | . | -11 | . | . | . | . | .
CC1=NN(c2ccc(Cl)c(C(=O)O)c2)C(=O)C1 | i | 116 | 4 | 7.2* | i | 5 | 0 | 0
CCOC(=O)C1(Cc2ccc(OC)cc2)CCN(C(=O)CN2CCCCC2=O)CC1 | i | 126 | -1 | 9.9* | i | 0 | 1 | -2
Oc1ccc(/C=N/Nc2ccnc3cc(Cl)ccc23)c(O)c1O | i | 272 | 14 | 24* | . | 4 | 26* | 7.5*
SMILES | Myeloid diff MLP | T cell modulator | SKN-1 inh | Rin1 Abl inh | Rce1 inh | GRK2 aptamer HTS | Rin1-Abl confirm | GFP quench | others
COc1cc(C2Nc3cccc4cccc(c34)N2)ccc1OC(C)=O | i | 930 | -18 | 1 | i | 0 | . | .
CCOC(=O)CN1C(=O)NC2NC(=O)NC21 (centres undefined) | i | 178 | -13 | 14* | i | 0 | 18* | 0 | GFP quench DR=>68
O=c1cc(-c2ccc(O)cc2)oc2c(C3OCC(O)C(O)C3O)c(O)c(C3OC(CO)C(O)C(O)C3O)c(O)c12 (centres undefined) | i | 204 | 17 | 2 | . | 0 | . | .
NC(=O)c1c(NC(=O)C(=O)N2CCOCC2)sc2c1CCC2 | i | 357 | 34 | -3 | i | 2 | . | .
CC(C)(CNC(=O)c1ccc(S(=O)(=O)Nc2ccc(Cl)cc2)cc1)N1CCOCC1 | i | 530 | 18 | 4 | . | 0 | . | .
COc1ccccc1C(C)NC(=O)CCC(=O)N1CCN(S(=O)(=O)c2ccc(Cl)cc2)CC1 (centres undefined) | i | . | 12 | 1 | . | . | . | .
CC1=C(C(=O)N2CCOCC2)CC(CC(=O)NCc2cccs2)C(=O)N1Cc1ccc(F)cc1 (centres undefined) | i | . | 0 | 1 | . | . | . | .
CCCCn1c(SCC2CCCO2)nc2cc(S(N)(=O)=O)ccc21 (centres undefined) | i | 329 | 5 | 5.9* | i | 1 | 0 | -1
Cn1c(CCNC(=O)c2ccco2)nc2cc(NS(=O)(=O)c3ccc(Cl)cc3)ccc21 | i | 945 | -14 | 5.7* | i | 2 | -3 | 1
O=C(NC(c1ccc(-c2ccccc2)cc1)c1cnccn1)C1CCN(CCN2C(=O)c3ccccc3C2=O)CC1 (centres undefined) | i | . | 9 | 3 | . | . | . | .
COC(=O)/C(=C/Nc1ccc(O)cc1)[N+](=O)[O-] | i | 249 | -2 | 2 | i | 0 | . | .
CCCCc1ccc(NC(=O)c2ccc(N(C)S(C)(=O)=O)cc2)cc1 | ? | 311 | -5 | 0 | i | 0 | . | .
